Our source for the IC50 values is ChEMBL document CHEMBL1131140, “Synthesis and antimalarial activities of fluoroalkyl derivatives of dihydroartemisinin” (J Med Chem, 1998).

In the test the test system is Plasmodium falciparum. Put plainly: In vitro antimalarial activity for Plasmodium falciparum W-2. Format: functional, organism-based. Summed up: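 P. falciparum W-2 cultured in A+ human erythrocytes, RPMI with 10% A+ human serum, 25 mM HEPES, 25 mM NaHCO3, 37 °C, 10% O2/6% CO2/84% N2. Assay at 0.5% parasitemia, 1.5% hematocrit; 2-fold dilutions (methanol stocks), final 1.6–200 nM in triplicate; [3H]hypoxanthine uptake over 42 h; IC50 by nonlinear regression of log dose–response; mean of ≥3 experiments.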
For `C[C@@H]1CC[C@H]2[C@@H](C)C(OCC(F)(F)C(F)(F)C(F)(F)F)O[C@@H]3OC4(C)CC[C@@H]1[C@]32OO4` (single isomer, unassigned), the IC50 (usually the concentration at which inhibition is half-maximal) stood at 36 nM.
As for `COC1O[C@@H]2OC3(C)CC[C@H]4[C@H](C)CC[C@@H]([C@H]1C)[C@@]24OO3` (single isomer, unassigned), the figure is 7.5 nM.
Turning to `CCOC(=O)C(OC1O[C@@H]2OC3(C)CC[C@H]4[C@H](C)CC[C@@H]([C@H]1C)[C@@]24OO3)C(F)(F)F` (single isomer, unassigned), inhibition was half-maximal at 61 nM (IC50).
The molecule `C[C@H]1C(OCC(F)(F)F)O[C@@H]2OC3(C)CC[C@H]4[C@H](C)CCC1[C@@]24OO3` (single isomer, unassigned) yielded a half-inhibitory concentration (IC50) of 31 nM. This IC50 is about 2-fold lower than that of the molecule before.
`C[C@@H]1CC[C@H]2[C@@H](C)C(OC(c3ccccc3)(C(F)(F)F)C(F)(F)F)O[C@@H]3OC4(C)CC[C@@H]1[C@]32OO4` (single isomer, unassigned) registered an IC50 of 38 nM.
As for `C[C@@H]1CC[C@H]2[C@@H](C)C(OC(C(F)(F)F)C(F)(F)F)O[C@@H]3OC4(C)CC[C@@H]1[C@]32OO4` (single isomer, unassigned), it took 34 nM to reach half-maximal inhibition (IC50).
For the molecule `C[C@@H]1CC[C@H]2[C@@H](C)C(OCC(F)(F)C(F)(F)F)O[C@@H]3OC4(C)CC[C@@H]1[C@]32OO4` (single isomer, unassigned), the 50% inhibitory concentration (IC50) came to 27 nM.
Consider `C[C@@H]1CC[C@H]2[C@@H](C)C(OCC(F)(F)C(F)C(F)(F)F)O[C@@H]3OC4(C)CC[C@@H]1[C@]32OO4` (single isomer, unassigned), for which half-maximal inhibition (IC50) was put at 34 nM. This IC50 and that of the molecule before are within 1.5-fold of each other.
With `C[C@@H]1CC[C@H]2[C@@H](C)C(OC(c3ccccc3)C(F)(F)F)O[C@@H]3OC4(C)CC[C@@H]1[C@]32OO4` (single isomer, unassigned) the figure was 66 nM.
For `CC(OC1O[C@@H]2OC3(C)CC[C@H]4[C@H](C)CC[C@@H]([C@H]1C)[C@@]24OO3)C(F)(F)F` (single isomer, unassigned), the midpoint of inhibition, the IC50, lay at 35 nM.
With `C[C@@H]1CC[C@H]2[C@@H](C)[C@](O)(C(F)(F)F)O[C@@H]3OC4(C)CC[C@@H]1[C@]32OO4` (single isomer, unassigned), the IC50 came to 2.6 nM.
`CO[C@H]1O[C@@H]2O[C@@]3(C)CC[C@H]4[C@H](C)CC[C@@H]([C@H]1C)[C@@]24OO3` [ARTEMETHER] gave an IC50 of 5.4 nM.
